Measured values: ChEMBL document CHEMBL1275346, “Halogenation of 4-hydroxy/amino-3-methoxyphenyl acetamide TRPV1 agonists showed enhanced antagonism to capsaicin” (Bioorg Med Chem, 2010)
pEC50, pKi: −log10 of the molar value.

Key:
[1] = target: T1, Transient receptor potential cation channel subfamily V member 1 (Rattus norvegicus, UniProt O35433); assay: Displacement of [3H]RTX from rat TRPV1 expressed in CHO cells; type: cell-based
Method in brief: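 Binding competition against [³H]RTX on rat TRPV1 heterologously expressed in CHO cells. Mean ± SEM from three or more experiments.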

[2] = target: T1, Transient receptor potential cation channel subfamily V member 1; assay: Agonist activity at rat TRPV1 expressed in CHO cells assessed as increase of capsaicin-induced calcium uptake; type: functional, cell-based; conditions: for EC50: cho; for pEC50: read-out: EC50
Method in brief: (§1)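 Functional ⁴⁵Ca²⁺ uptake assay in CHO cells heterologously expressing rat TRPV1. Values are mean ± SEM from three or more experiments.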

[3] = target: T1, Transient receptor potential cation channel subfamily V member 1; assay: Antagonist activity at rat TRPV1 expressed in CHO cells assessed as inhibition of capsaicin-induced calcium uptake; type: functional, cell-based; conditions: for pKi: read-out: Ki; for Ki: cho; method in brief: as §1
[4] = target: Transient receptor potential cation channel subfamily V member 1 (Rattus norvegicus) (UniProt O35433); assay: Agonist activity at rat TRPV1 expressed in CHO cells assessed as increase of capsaicin-induced calcium uptake relative to capsaicin; type: functional, cell-based
Method in brief: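 ⁴⁵Ca²⁺ uptake in CHO cells heterologously expressing rat TRPV1. Agonist efficacy is given as % of the maximal calcium uptake induced by 300 nM capsaicin. Mean ± SEM from three or more experiments.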

[5] = target: Transient receptor potential cation channel subfamily V member 1 (Rattus norvegicus) (UniProt O35433); assay: Partial antagonist activity at rat TRPV1 expressed in CHO cells assessed as inhibition of capsaicin-induced calcium uptake; type: functional, cell-based; conditions: concentration not given here
Method in brief: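 ⁴⁵Ca²⁺ uptake antagonism assay in CHO cells heterologously expressing rat TRPV1. The value is the extent of partial antagonism of capsaicin-induced uptake. Mean ± SEM from three or more experiments.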

T1 sequence (O35433 whole entry): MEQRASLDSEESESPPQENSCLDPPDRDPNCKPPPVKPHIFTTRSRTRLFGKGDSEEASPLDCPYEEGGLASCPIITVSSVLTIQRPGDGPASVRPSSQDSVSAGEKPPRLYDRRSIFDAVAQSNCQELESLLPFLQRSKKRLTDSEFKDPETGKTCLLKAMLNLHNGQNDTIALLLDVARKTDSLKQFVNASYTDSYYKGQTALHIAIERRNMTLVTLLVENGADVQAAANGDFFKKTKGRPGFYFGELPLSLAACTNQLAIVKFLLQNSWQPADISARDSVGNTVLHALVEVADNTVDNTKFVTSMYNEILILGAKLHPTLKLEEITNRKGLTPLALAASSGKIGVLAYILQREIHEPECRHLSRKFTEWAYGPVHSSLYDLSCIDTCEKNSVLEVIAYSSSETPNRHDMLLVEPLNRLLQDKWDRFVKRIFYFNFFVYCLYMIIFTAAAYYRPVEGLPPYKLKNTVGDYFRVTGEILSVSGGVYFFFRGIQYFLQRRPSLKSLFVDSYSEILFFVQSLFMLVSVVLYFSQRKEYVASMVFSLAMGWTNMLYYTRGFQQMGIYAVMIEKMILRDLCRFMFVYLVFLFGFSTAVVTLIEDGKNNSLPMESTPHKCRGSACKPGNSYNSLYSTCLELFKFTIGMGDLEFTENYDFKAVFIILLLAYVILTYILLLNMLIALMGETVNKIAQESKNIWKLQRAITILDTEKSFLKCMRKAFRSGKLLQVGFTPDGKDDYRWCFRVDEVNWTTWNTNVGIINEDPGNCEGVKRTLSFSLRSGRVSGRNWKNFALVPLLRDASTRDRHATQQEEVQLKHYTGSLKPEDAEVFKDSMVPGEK
Transient receptor potential cation channel subfamily V member 1 (Rattus norvegicus), sequence (O35433 whole entry): as above

SMILES	pKi [1]	EC50 [2]	pKi [3]	pEC50 [2]	Ki [3]	Activity [4]	inhibition [5]
COc1cc(CC(=O)NCc2ccc(C(C)(C)C)cc2)cc(I)c1O	7.05	Not Active	7.76	–	–	–	–
COc1cc(CC(=O)NCC(COC(=O)C(C)(C)C)Cc2ccc(C(C)(C)C)cc2)ccc1O (stereo not given)	7.88	–	–	8.39	Not Active	–	–
COc1cc(CC(=O)NCC(COC(=O)C(C)(C)C)Cc2ccc(C(C)(C)C)cc2)cc(Cl)c1O (stereo not given)	7.51	–	–	–	–	25%	76%
COc1cc(CC(=O)NCc2ccc(C(C)(C)C)cc2)cc(Cl)c1OC(C)=O	6.69	–	6.24	–	–	22%	–
COc1cc(CC(=O)NCc2ccc(C(C)(C)C)cc2)ccc1O	6.18	–	–	7.09	Not Active	–	–
CCCCCCCCC(=O)NCc1cc(OC)c(O)cc1I	–	Not Active	–	–	–	–	–
CC(C)(C)C(=O)OCC(CNC(=O)Cc1cc(Br)cc(Br)c1)Cc1ccc(C(C)(C)C)cc1 (stereo not given)	6.68	Not Active	6.97	–	–	–	–
COc1cc(CC(=O)NCC(COC(=O)C(C)(C)C)Cc2ccc(C(C)(C)C)cc2)c(Br)cc1NS(C)(=O)=O (stereo not given)	7.37	–	–	–	–	14%	64%
COc1cc(CC(=O)NCc2ccc(C(C)(C)C)cc2)c(I)cc1O	6.07	–	–	–	–	17%	55%
CC(C)(C)C(=O)OCC(CNC(=O)Cc1ccc(N)c(Br)c1)Cc1ccc(C(C)(C)C)cc1 (stereo not given)	7.24	–	–	–	–	59%	27%
COc1cc(CC(=O)NCC(COC(=O)C(C)(C)C)Cc2ccc(C)c(C)c2)cc(I)c1O (stereo not given)	5.79	–	6.65	–	–	6%	–
COc1cc(CC(=O)NCc2ccc(C(C)(C)C)cc2)c(Cl)cc1OC(C)=O	6.41	–	–	–	–	83%	62%
COc1cc(CC(=O)NCc2ccc(C(C)(C)C)cc2)cc(Br)c1O	7.04	–	6.77	–	–	11%	–
COc1cc(CC(=O)NCC(COC(=O)C(C)(C)C)Cc2ccc(C(C)(C)C)cc2)cc(Cl)c1N (stereo not given)	7.47	Not Active	8.39	–	–	–	–
COc1cc(CC(=O)NCc2ccc(C(C)(C)C)cc2)c(I)cc1OC(C)=O	6.42	–	–	–	–	8%	85%
COc1cc(CC(=O)NCC(COC(=O)C(C)(C)C)Cc2ccc(C(C)(C)C)cc2)c(I)cc1O (stereo not given)	7.68	Not Active	7.87	–	–	–	–
COc1cc(CC(=O)NCc2ccc(C(C)(C)C)cc2)c(Cl)cc1O	6.31	–	–	6.87	Not Active	–	–
COc1cc(CC(=O)NCC(COC(=O)C(C)(C)C)Cc2ccc(C)c(C)c2)c(I)cc1O (stereo not given)	6.94	–	–	–	–	23%	53%
COc1cc(CC(=O)NCc2ccc(C(C)(C)C)cc2)c(Br)cc1OC(C)=O	6.41	–	–	–	–	60%	59%
COc1cc(CC(=O)NCC(COC(=O)C(C)(C)C)Cc2ccc(C(C)(C)C)cc2)c(I)cc1OC(C)=O (stereo not given)	7.71	Not Active	7.28	–	–	–	–
COc1cc(CC(=O)NCC(COC(=O)C(C)(C)C)Cc2ccc(C(C)(C)C)cc2)cc(Br)c1O (stereo not given)	8.03	Not Active	8.06	–	–	–	–
COc1cc(CC(=O)NCC(COC(=O)C(C)(C)C)Cc2ccc(C)c(C)c2)cc(Br)c1O (stereo not given)	7.25	–	–	–	–	43%	62%

SMILES	pKi [1]	EC50 [2]	pKi [3]	pEC50 [2]	Ki [3]	Activity [4]	inhibition [5]
COc1cc(CC(=O)NCc2ccc(C(C)(C)C)cc2)cc(Br)c1OC(C)=O	6.78	–	–	–	–	9%	89%
COc1cc(CC(=O)NCC(COC(=O)C(C)(C)C)Cc2ccc(C(C)(C)C)cc2)cc(I)c1O (stereo not given)	7.66	Not Active	8.55	–	–	–	–
CC(C)(C)C(=O)OCC(CNC(=O)Cc1cc(Br)c(O)c(Br)c1)Cc1ccc(C(C)(C)C)cc1 (stereo not given)	7.69	Not Active	7.97	–	–	–	–
COc1cc(CC(=O)NCC(COC(=O)C(C)(C)C)Cc2ccc(C(C)(C)C)cc2)c(Br)cc1O (stereo not given)	7.60	–	–	–	–	21%	76%
COc1cc(CC(=O)NCC(COC(=O)C(C)(C)C)Cc2ccc(C(C)(C)C)cc2)cc(Br)c1OC(C)=O (stereo not given)	7.87	Not Active	7.14	–	–	–	–
COc1cc(CC(=O)NCC(COC(=O)C(C)(C)C)Cc2ccc(C)c(C)c2)cc(I)c1OC(C)=O (stereo not given)	5.34	–	–	–	–	12%	59%
COc1cc(CC(=O)NCC(COC(=O)C(C)(C)C)Cc2ccc(C(C)(C)C)cc2)ccc1N (stereo not given)	6.97	–	–	7.64	Not Active	–	–
COc1cc(CC(=O)NCC(COC(=O)C(C)(C)C)Cc2ccc(C(C)(C)C)cc2)cc(Br)c1N (stereo not given)	7.10	Not Active	8.47	–	–	–	–
COc1cc(CC(=O)NCC(COC(=O)C(C)(C)C)Cc2ccc(C(C)(C)C)cc2)c(Cl)cc1OC(C)=O (stereo not given)	7.60	–	–	–	–	53%	36%
COc1cc(CC(=O)NCC(COC(=O)C(C)(C)C)Cc2ccc(C(C)(C)C)cc2)cc(Cl)c1OC(C)=O (stereo not given)	7.68	–	–	–	–	28%	58%
CC(C)(C)C(=O)OCC(CNC(=O)Cc1cc(Cl)c(O)c(Cl)c1)Cc1ccc(C(C)(C)C)cc1 (stereo not given)	8.03	Not Active	8.37	–	–	–	–
COc1cc(CC(=O)NCC(COC(=O)C(C)(C)C)Cc2ccc(C(C)(C)C)cc2)ccc1NS(C)(=O)=O (stereo not given)	7.07	–	–	–	–	72%	15%
CC(C)(C)C(=O)OCC(CNC(=O)Cc1cc(Br)c(N)c(Br)c1)Cc1ccc(C(C)(C)C)cc1 (stereo not given)	7.95	Not Active	8.37	–	–	–	–
COc1cc(CC(=O)NCC(COC(=O)C(C)(C)C)Cc2ccc(C(C)(C)C)cc2)c(Cl)cc1O (stereo not given)	7.42	–	–	–	–	61%	39%
CC(C)(C)C(=O)OCC(CNC(=O)Cc1ccc(O)c(Br)c1)Cc1ccc(C(C)(C)C)cc1 (stereo not given)	7.60	–	–	–	–	72%	38%
COc1cc(CC(=O)NCC(COC(=O)C(C)(C)C)Cc2ccc(C(C)(C)C)cc2)cc(I)c1OC(C)=O (stereo not given)	7.69	Not Active	7.72	–	–	–	–
COc1cc(CC(=O)NCc2ccc(C(C)(C)C)cc2)c(Br)cc1O	6.44	–	–	–	–	37%	42%
CC(C)(C)C(=O)OCC(CNC(=O)Cc1cc(Cl)c(N)c(Cl)c1)Cc1ccc(C(C)(C)C)cc1 (stereo not given)	8.03	Not Active	8.40	–	–	–	–
CC(C)(C)C(=O)OCC(CNC(=O)Cc1ccc(N)c(Cl)c1)Cc1ccc(C(C)(C)C)cc1 (stereo not given)	6.10	–	–	–	–	85%	24%
COc1cc(CC(=O)NCc2ccc(C(C)(C)C)cc2)cc(I)c1OC(C)=O	7.03	Not Active	7.32	–	–	–	–
COc1cc(CC(=O)NCc2ccc(C(C)(C)C)cc2)cc(Cl)c1O	6.79	–	–	–	–	25%	66%
COc1cc(CC(=O)NCC(COC(=O)C(C)(C)C)Cc2ccc(C(C)(C)C)cc2)c(Br)cc1OC(C)=O (stereo not given)	7.46	–	–	–	–	22%	63%
